ChEMBL document CHEMBL1126325, “Inhibition of pig kidney L-aromatic amino acid decarboxylase by 2,3-methano-m-tyrosines” (J Med Chem, 1992)
One block for each molecule: values may come before it.

Experiments:
[1] = target: T1, Aromatic-L-amino-acid decarboxylase (Sus scrofa, UniProt P80041); assay: Inhibitory activity against pig kidney L-aromatic amino acid decarboxylase (Dopa decarboxylase)
T1 sequence (P80041 whole entry): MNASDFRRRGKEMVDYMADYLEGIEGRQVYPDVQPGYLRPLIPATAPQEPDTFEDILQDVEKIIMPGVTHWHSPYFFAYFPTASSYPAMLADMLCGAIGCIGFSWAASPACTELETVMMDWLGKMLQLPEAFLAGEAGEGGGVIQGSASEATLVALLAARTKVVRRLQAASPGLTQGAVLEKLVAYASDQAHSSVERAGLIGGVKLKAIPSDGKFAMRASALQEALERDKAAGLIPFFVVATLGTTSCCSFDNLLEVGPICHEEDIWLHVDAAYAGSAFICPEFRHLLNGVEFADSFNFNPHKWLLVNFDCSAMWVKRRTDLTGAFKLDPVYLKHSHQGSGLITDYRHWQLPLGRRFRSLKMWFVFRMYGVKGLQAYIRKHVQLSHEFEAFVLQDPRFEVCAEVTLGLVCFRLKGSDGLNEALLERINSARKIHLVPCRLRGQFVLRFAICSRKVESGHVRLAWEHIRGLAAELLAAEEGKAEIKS
Summary of the method: (§1)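 The enzyme was purified from pig kidney. The crude extract was clarified with Bioacryl-BP-1000 and centrifuged, then run over DEAE-cellulose, phenyl Sepharose CL-4B and Sephacryl S-300. Decarboxylase activity was measured by a continuous spectrophotometric CO₂-detection procedure using a commercial CO₂ kit. Inhibition was expressed as Ki.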

[2] = target: T2, Aromatic-L-amino-acid decarboxylase (Sus scrofa) (UniProt P80041); assay: Relative inhibitory comparison to that of (+)D-m-Tyrosine.
T2 sequence (whole entry): T1 sequence (P80041 whole entry)

[3] = target: T1, Aromatic-L-amino-acid decarboxylase; assay: Inhibitory activity against pig kidney L-aromatic amino acid decarboxylase (Dopamine decarboxylase); summary of the method: as §1

Relative inhibition [2]: 45.4
SMILES: NC1(C(=O)O)CC1c1cccc(O)c1 (single isomer, unassigned; (+)) [listing 2 of 2 here]

Ki [1]: 630 µM
SMILES: NC1(C(=O)O)CC1c1cccc(O)c1 (single isomer, unassigned; (-)) [listing 1 of 2 here]

Relative inhibition [2]: 1.6
SMILES: NC1(C(=O)O)CC1c1cccc(O)c1 (single isomer, unassigned; (-)) [listing 2 of 2 here]

Further lines, the molecule ahead of its results:

SMILES: N[C@]1(C(=O)O)C[C@@H]1c1cccc(O)c1
Ki [1]: 330 µM
Relative inhibition [2]: 3

SMILES: N[C@@]1(C(=O)O)C[C@H]1c1cccc(O)c1
Ki [1]: 49 µM
Relative inhibition [2]: 20.4

SMILES: NC1(C(=O)O)CC1c1cccc(O)c1 (single isomer, unassigned; (+)) [listing 1 of 2 here]
Ki [3]: 22 µM
